From ChEMBL document CHEMBL1687796, “Synthesis and spectrum of the neoglycoside ACHN-490” (2010)
Converted amounts (≈) assume the structure as drawn.

Key:
[1] = Antibacterial activity against indole positive Proteae by broth microdilution method; assay type: functional
Method in brief: (§1)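 MICs were determined by CLSI broth microdilution against clinical isolate panels that included aminoglycoside-resistant isolates. […] MIC90 was derived per group and not calculated when n was <10. Imipenem, ceftobiprole, ciprofloxacin and tigecycline MICs were also determined for the resistant isolates.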

Klebsiella oxytoca [2] = experiment: Antibacterial activity against aminoglycoside-resistant Klebsiella oxytoca expressing AAC(6')-1 by broth microdilution method; assay type: functional
Method in brief: (§2)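 Clinical aminoglycoside-resistant isolates were each carrying a single aminoglycoside-modifying enzyme. […] MICs were determined by CLSI broth microdilution.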

Pluralibacter gergoviae = experiment: Antibacterial activity against aminoglycoside-resistant Enterobacter gergoviae expressing ANT(2'')-I by broth microdilution method
Escherichia coli [3] = experiment: Antibacterial activity against Escherichia coli by broth microdilution method; assay type: functional; method in brief: as §1
Citrobacter freundii [4] = experiment: Antibacterial activity against aminoglycoside-resistant Citrobacter freundii expressing AAC(3)-2 by broth microdilution method; assay type: functional; method in brief: as §2
Enterobacter sp. = experiment: Antibacterial activity against Enterobacter spp. by broth microdilution method; assay type: functional; method in brief: as §1
Escherichia coli [5] = experiment: Antibacterial activity against aminoglycoside-resistant Escherichia coli expressing ANT(2'')-I by broth microdilution method
Klebsiella sp. = experiment: Antibacterial activity against Klebsiella spp. by broth microdilution method; assay type: functional; method in brief: as §1
Serratia marcescens [6] = experiment: Antibacterial activity against aminoglycoside-resistant Serratia marcescens expressing AAC(6')-1 by broth microdilution method; assay type: functional; method in brief: as §2
Staphylococcus aureus [7] = experiment: Antibacterial activity against aminoglycoside-resistant Staphylococcus aureus expressing APH(2'') + AAC(6') by broth microdilution method; assay type: functional
Method in brief: (§3)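 MICs were measured by broth microdilution following CLSI guidance. The strains formed a 25-strain screening panel with diverse aminoglycoside resistance mechanisms. The panel included Gram-negative and S. aureus strains carrying key aminoglycoside-modifying enzymes, strains with altered permeability or efflux, and an armA ribosomal methyltransferase strain.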

Pseudomonas aeruginosa [8] = experiment: Antibacterial activity against aminoglycoside-resistant Pseudomonas aeruginosa expressing AAC(6')-2 by broth microdilution method; assay type: functional; method in brief: as §2
[9] = system: Staphylococcus epidermidis; experiment: Antibacterial activity against aminoglycoside-resistant Staphylococcus epidermidis expressing APH(2'') + AAC(6')-1 by broth microdilution method; assay type: functional; method in brief: as §2
[10] = system: Acinetobacter calcoaceticus; experiment: Antibacterial activity against aminoglycoside-resistant Acinetobacter calcoaceticus expressing AAC(6')-1 by broth microdilution method; assay type: functional; method in brief: as §2
Escherichia coli [11] = experiment: Antibacterial activity against aminoglycoside-resistant Escherichia coli expressing ANT(2'')-1 by broth microdilution method; assay type: functional; method in brief: as §2
Pseudomonas aeruginosa [12] = experiment: Antibacterial activity against Pseudomonas aeruginosa ATCC 27853 by broth microdilution method; assay type: functional
Serratia liquefaciens = experiment: Antibacterial activity against aminoglycoside-resistant Serratia liquefaciens expressing AAC(3)-2 by broth microdilution method; assay type: functional; method in brief: as §2
Staphylococcus aureus [13] = experiment: Antibacterial activity against aminoglycoside-resistant Staphylococcus aureus expressing ANT(4',4'')-2 by broth microdilution method; assay type: functional; method in brief: as §2
Citrobacter freundii [14] = experiment: Antibacterial activity against aminoglycoside-resistant Citrobacter freundii expressing AAC(6')-1 by broth microdilution method; assay type: functional; method in brief: as §2
Enterobacter cloacae [15] = experiment: Antibacterial activity against aminoglycoside-resistant Enterobacter cloacae expressing AAC(3)-2 by broth microdilution method; assay type: functional; method in brief: as §2
Acinetobacter baumannii [16] = experiment: Antibacterial activity against aminoglycoside-susceptible Acinetobacter baumannii by broth microdilution method; assay type: functional
Pseudomonas aeruginosa [17] = experiment: Antibacterial activity against Pseudomonas aeruginosa expressing mexXY operon by broth microdilution method; assay type: functional; method in brief: as §3
Klebsiella aerogenes [18] = experiment: Antibacterial activity against aminoglycoside-resistant Enterobacter aerogenes expressing AAC(3)-2 by broth microdilution method; assay type: functional; method in brief: as §2
Staphylococcus aureus [19] = experiment: microbe, parasite or virus in culture
Klebsiella aerogenes [20] = experiment: Antibacterial activity against aminoglycoside-resistant Enterobacter aerogenes expressing AAC(6')-1 by broth microdilution method; assay type: functional; method in brief: as §2
Staphylococcus aureus [21] = experiment: microbe, parasite or virus in culture; remark: listed apart in the source
Enterobacter cloacae [22] = experiment: Antibacterial activity against aminoglycoside-resistant Enterobacter cloacae expressing ANT(2'')-I by broth microdilution method
Pseudomonas aeruginosa [23] = experiment: Antibacterial activity against efflux pump deficient Pseudomonas aeruginosa by broth microdilution method; assay type: functional
Pseudomonas aeruginosa [24] = experiment: Antibacterial activity against wild type Pseudomonas aeruginosa expressing efflux pump by broth microdilution method; assay type: functional
Method in brief: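 MIC was determined by CLSI broth microdilution, read in μg/ml. The strain came from a 25-strain screening panel with diverse aminoglycoside resistance mechanisms. The panel included strains with changes in permeability or efflux, key aminoglycoside-modifying enzymes and an armA methyltransferase strain.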

Enterobacter cloacae [25] = experiment: Antibacterial activity against aminoglycoside-resistant Enterobacter cloacae expressing AAC(6')-1 by broth microdilution method; assay type: functional; method in brief: as §2
Klebsiella pneumoniae [26] = experiment: Antibacterial activity against aminoglycoside-resistant Klebsiella pneumoniae expressing AAC(3)-2 by broth microdilution method; assay type: functional; method in brief: as §2
Staphylococcus sp. = experiment: Antibacterial activity against Staphylococcus spp. by broth microdilution method; assay type: functional; method in brief: as §1
Citrobacter = experiment: Antibacterial activity against Citrobacter spp. by broth microdilution method; assay type: functional; method in brief: as §1
Pseudomonas aeruginosa [27] = experiment: Antibacterial activity against Pseudomonas aeruginosa by broth microdilution method; assay type: functional; method in brief: as §1
Serratia marcescens [28] = experiment: Antibacterial activity against aminoglycoside-resistant Serratia marcescens expressing ANT(2'')-I by broth microdilution method
Escherichia coli [29] = experiment: Antibacterial activity against aminoglycoside-resistant Escherichia coli expressing AAC(3)-2 by broth microdilution method; assay type: functional; method in brief: as §2
Klebsiella pneumoniae [30] = experiment: Antibacterial activity against aminoglycoside-resistant Klebsiella pneumoniae expressing AAC(3)-4 by broth microdilution method; assay type: functional; method in brief: as §2
Pseudomonas aeruginosa [31] = experiment: Antibacterial activity against Pseudomonas aeruginosa expressing ANT(4')-2 by broth microdilution method; assay type: functional; method in brief: as §3
Escherichia coli [32] = experiment: Antibacterial activity against aminoglycoside-resistant Escherichia coli expressing armA methylase by broth microdilution method; assay type: functional; method in brief: as §3
Acinetobacter baumannii [33] = experiment: Antibacterial activity against Acinetobacter baumannii ATCC 19606 by broth microdilution method; assay type: functional; conditions: ATCC 19606 = CIP 70.34 = JCM 6841; method in brief: as §3
Klebsiella pneumoniae [34] = experiment: Antibacterial activity against Klebsiella pneumoniae ATCC 10031 by broth microdilution method; assay type: functional; method in brief: as §3
Acinetobacter = experiment: Antibacterial activity against aminoglycoside-resistant Acinetobacter spp. expressing APH(3')-6 by broth microdilution method; assay type: functional; method in brief: as §2
Serratia sp. = experiment: Antibacterial activity against Serratia spp. by broth microdilution method; assay type: functional; conditions: Serratia sp. (in: enterobacteria); method in brief: as §1
Escherichia coli [35] = experiment: Antibacterial activity against Escherichia coli ATCC 25922 by broth microdilution method; assay type: functional; method in brief: as §3
Klebsiella oxytoca [36] = experiment: Antibacterial activity against aminoglycoside-resistant Klebsiella oxytoca expressing AAC(3)-2 by broth microdilution method; assay type: functional; method in brief: as §2
Acinetobacter baumannii [37] = experiment: Antibacterial activity against aminoglycoside-resistant Acinetobacter baumannii expressing […] by broth microdilution method; assay type: functional; method in brief: as §2
Acinetobacter baumannii [38] = experiment: Antibacterial activity against aminoglycoside-resistant Acinetobacter baumannii expressing ANT(2'')-1 by broth microdilution method; assay type: functional; method in brief: as §2
Escherichia coli [39] = experiment: Antibacterial activity against aminoglycoside-resistant Escherichia coli expressing AAC(3)-4 by broth microdilution method; assay type: functional; method in brief: as §2

## NCC[C@H](O)C(=O)N[C@@H]1C[C@H](N)[C@@H](O[C@H]2O[C@H](CN)[C@@H](O)[C@H](O)[C@H]2O)[C@H](O)[C@H]1O[C@H]1O[C@H](CO)[C@@H](O)[C@H](N)[C@H]1O [AMIKACIN]
[1]
  MIC50: 8 µg/mL (≈ 13.7 µM)
Klebsiella oxytoca [2]
  MIC: 30 µg/mL (≈ 51.2 µM)
Pluralibacter gergoviae
  MIC: 2 µg/mL (≈ 3.42 µM)
Escherichia coli [3]
  MIC50: 16 µg/mL (≈ 27.3 µM)
  MIC90: 32 µg/mL (≈ 54.6 µM)
Citrobacter freundii [4]
  MIC: 4 µg/mL (≈ 6.83 µM)
Enterobacter sp.
  MIC50: 8 µg/mL (≈ 13.7 µM)
  MIC90: 64 µg/mL (≈ 109 µM)
Escherichia coli [5]
  MIC: 2 µg/mL (≈ 3.42 µM)
Klebsiella sp.
  MIC50: 32 µg/mL (≈ 54.6 µM)
  MIC90: > 64 µg/mL
Serratia marcescens [6]
  MIC: 30 µg/mL (≈ 51.2 µM)
Staphylococcus aureus [7]
  MIC: 64 µg/mL
Pseudomonas aeruginosa [8]
  MIC: 14 µg/mL (≈ 23.9 µM)
[9]
  MIC: 18 µg/mL
[10]
  MIC: 32 µg/mL (≈ 54.6 µM)
Escherichia coli [11]
  MIC: 4 µg/mL (≈ 6.83 µM)
Pseudomonas aeruginosa [12]
  MIC: 2 µg/mL (≈ 3.42 µM)
Serratia liquefaciens
  MIC: 4 µg/mL (≈ 6.83 µM)
Staphylococcus aureus [13]
  MIC: 13 µg/mL (≈ 22.2 µM)
Citrobacter freundii [14]
  MIC: 30 µg/mL (≈ 51.2 µM)
Enterobacter cloacae [15]
  MIC: 4 µg/mL (≈ 6.83 µM)
Acinetobacter baumannii [16]
  MIC: 2 µg/mL (≈ 3.42 µM)
Pseudomonas aeruginosa [17]
  MIC: 4 µg/mL (≈ 6.83 µM)
Klebsiella aerogenes [18]
  MIC: 4 µg/mL (≈ 6.83 µM)
Staphylococcus aureus [19]
  MIC: > 64 µg/mL
Klebsiella aerogenes [20]
  MIC: 30 µg/mL (≈ 51.2 µM)
Staphylococcus aureus [21]
  MIC: 2 µg/mL (≈ 3.42 µM)
Enterobacter cloacae [22]
  MIC: 2 µg/mL (≈ 3.42 µM)
Pseudomonas aeruginosa [23]
  MIC: 0.5 µg/mL (≈ 0.854 µM)
Pseudomonas aeruginosa [24]
  MIC: 4 µg/mL (≈ 6.83 µM)
Enterobacter cloacae [25]
  MIC: 30 µg/mL (≈ 51.2 µM)
Klebsiella pneumoniae [26]
  MIC: 4 µg/mL (≈ 6.83 µM)
Staphylococcus sp.
  MIC50: 16 µg/mL (≈ 27.3 µM)
  MIC90: > 64 µg/mL
Citrobacter
  MIC50: 32 µg/mL (≈ 54.6 µM)
Pseudomonas aeruginosa [27]
  MIC50: 16 µg/mL (≈ 27.3 µM)
  MIC90: > 64 µg/mL
Serratia marcescens [28]
  MIC: 2 µg/mL (≈ 3.42 µM)
Escherichia coli [29]
  MIC: 4 µg/mL (≈ 6.83 µM)
Klebsiella pneumoniae [30]
  MIC: 2 µg/mL (≈ 3.42 µM)
Pseudomonas aeruginosa [31]
  MIC: 32 µg/mL (≈ 54.6 µM)
Escherichia coli [32]
  MIC: > 64 µg/mL
Acinetobacter baumannii [33]
  MIC: 16 µg/mL (≈ 27.3 µM)
Klebsiella pneumoniae [34]
  MIC: 0.5 µg/mL (≈ 0.854 µM)
Acinetobacter
  MIC: > 64 µg/mL
Serratia sp.
  MIC50: 8 µg/mL (≈ 13.7 µM)
Escherichia coli [35]
  MIC: 2 µg/mL (≈ 3.42 µM)
Klebsiella oxytoca [36]
  MIC: 4 µg/mL (≈ 6.83 µM)
Acinetobacter baumannii [37]
  MIC: 4 µg/mL (≈ 6.83 µM)
Acinetobacter baumannii [38]
  MIC: 16 µg/mL (≈ 27.3 µM)
Escherichia coli [39]
  MIC: 2 µg/mL (≈ 3.42 µM)
